Laboratory results as given in ChEMBL document CHEMBL1144203, “Synthesis and antiviral evaluation of acyclic azanucleosides developed from sulfanilamide as a lead structure” (Bioorg Med Chem, 2008).
The source made the active and inactive calls. The rule behind the calls is not given here.

Key:
HEL = experiment: Cytotoxicity against HEL cells assessed as decrease in cell viability upto 100 uM by MTS assay; format: cell-based; conditions: human
Felid alphaherpesvirus 1 = experiment: Antiviral activity against feline herpes virus infected in CRFK cells assessed as inhibition of virus-induced cytopathic effect at 100 uM by MTS assay; format: functional, organism-based
Punta Toro virus [1] = experiment: Antiviral activity against Punta Toro virus infected in Vero cells assessed as inhibition of virus-induced cytopathic effect at 100 uM by MTS assay; format: functional, organism-based
Procedure, shortened: (§1)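 Vero cell monolayers were infected with the virus in cell-based CPE assays. EC50 is the concentration giving 50% inhibition of virus-induced cytopathic effect, scored visually or by MTS formazan colorimetric cell-viability read-out. The highest concentration tested was 100 μM for most compounds and lower for a few.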

Sindbis virus = experiment: Antiviral activity against Sindbis virus infected in Vero cells assessed as inhibition of virus-induced cytopathic effect at 100 uM by MTS assay; format: functional, organism-based; procedure, shortened: as §1
[2] = system: Respiratory syncytial virus; experiment: Antiviral activity against respiratory syncytial virus infected in HeLa cells assessed as inhibition of virus-induced cytopathic effect at 100 uM by MTS assay; format: functional, organism-based
Procedure, shortened: (§2)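 HeLa cells were infected with the virus, and compounds were tested up to 100 μM. EC50 is the concentration that halves virus-induced cytopathic effect, read by visual CPE scoring or by MTS formazan colorimetric viability measurement.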

Human alphaherpesvirus 2 = experiment: Antiviral activity against HSV2 virus infected in HEL cells assessed as inhibition of virus-induced cytopathic effect at 100 uM by MTS assay; format: functional, organism-based
Human alphaherpesvirus 1 = experiment: Antiviral activity against HSV1 virus infected in HEL cells assessed as inhibition of virus-induced cytopathic effect at 100 uM by MTS assay; format: functional, organism-based
[3] = system: Mammalian orthoreovirus 1; experiment: Antiviral activity against Reovirus1 infected in Vero cells assessed as inhibition of virus-induced cytopathic effect at 100 uM by MTS assay; format: functional, organism-based; procedure, shortened: as §1
HeLa [4] = experiment: Cytotoxicity against human HeLa cells assessed as decrease in cell viability upto 100 uM by MTS assay; format: functional, cell-based
Procedure, shortened: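 Uninfected HeLa host cells were tested up to 100 μM. CC50 is the concentration causing a 50% drop in cell viability by colorimetric formazan-based MTS assay. Alternatively, MCC is the minimal concentration giving microscopically detectable alteration of normal cell morphology.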

Feline coronavirus = experiment: Antiviral activity against feline coronavirus infected in CRFK cells assessed as inhibition of virus-induced cytopathic effect at 100 uM by MTS assay; format: functional, organism-based
[5] = Cytotoxicity against MDCK cells assessed as decrease in cell viability by MTS assay; format: cell-based, Canis lupus familiaris; conditions: dog
Procedure, shortened: (§3)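 Uninfected host cells were exposed to compound. CC50 was taken as the concentration giving a 50% fall in cell viability, measured by a colorimetric formazan-based MTS assay.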

Coxsackievirus B4 [6] = experiment: Antiviral activity against Coxsackievirus B4 infected in Vero cells assessed as inhibition of virus-induced cytopathic effect at 100 uM by MTS assay; format: functional, organism-based; procedure, shortened: as §1
[7] = Cytotoxicity against CRFK cells assessed as decrease in cell viability by MTS assay; format: cell-based, Felis catus; conditions: cat; procedure, shortened: as §3
Coxsackievirus B4 [8] = experiment: Antiviral activity against Coxsackievirus B4 infected in HeLa cells assessed as inhibition of virus-induced cytopathic effect at 100 uM by MTS assay; format: functional, organism-based; procedure, shortened: as §2
Human respirovirus 3 = experiment: Antiviral activity against Parainfluenza 3 virus infected in Vero cells assessed as inhibition of virus-induced cytopathic effect at 100 uM by MTS assay; format: functional, organism-based; procedure, shortened: as §1
[9] = Cytotoxicity against MDCK cells assessed as alteration in cell morphology by MTS assay; format: cell-based, Canis lupus familiaris; conditions: dog
Procedure, shortened: (§4)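 Uninfected host cells were exposed to compound and examined under the microscope. MCC was the minimal compound concentration causing a microscopically detectable change in normal cell morphology.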

[10] = Cytotoxicity against CRFK cells assessed as decrease in cell viability upto 100 uM by MTS assay; format: cell-based, Felis catus; conditions: cat
[11] = Cytotoxicity against african green monkey Vero cells assessed as alteration in cell morphology by MTS assay; format: cell-based; conditions: chlorocebus sabaeus; procedure, shortened: as §4
MDCK = experiment: Cytotoxicity against MDCK cells assessed as decrease in cell viability upto 100 uM by MTS assay; format: cell-based, Canis lupus familiaris; conditions: dog
[12] = Cytotoxicity against HEL cells assessed as alteration in cell morphology by MTS assay; format: cell-based; conditions: human
Procedure, shortened: (§5)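 Uninfected host cells (HEL or HeLa) exposed to compounds […]. The minimal cytotoxic concentration (MCC) is the lowest concentration causing a microscopically detectable change in normal cell morphology. CC50 is the concentration giving a 50% fall in cell viability by the colorimetric formazan-based MTS assay.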

HeLa [13] = experiment: Cytotoxicity against human HeLa cells assessed as alteration in cell morphology by MTS assay; format: functional; procedure, shortened: as §5
Coxsackievirus B4 [14] = experiment: Antiviral activity against Coxsackievirus B4 infected in Vero cells assessed as inhibition of virus-induced cytopathic effect by MTS assay; format: functional, organism-based; conditions: Enterovirus B
Procedure, shortened: (§6)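 Vero cell monolayers infected with Coxsackie B4 virus or Punta Toro virus, with test compounds at up to 100 μM. EC50 is the concentration giving 50% inhibition of virus-induced cytopathic effect (CPE), scored visually or from cell viability by the colorimetric formazan-based MTS assay.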

Punta Toro virus [15] = experiment: Antiviral activity against Punta Toro virus infected in Vero cells assessed as inhibition of virus-induced cytopathic effect by MTS assay; format: functional, organism-based; procedure, shortened: as §6

CC(C)(C)C(=O)OCCN(Cn1cc(F)c(=O)[nH]c1=O)S(=O)(=O)c1ccccc1[N+](=O)[O-]
Activity (HEL): Not Active | Activity (Felid alphaherpesvirus 1): inactive | Activity (Punta Toro virus [1]): inactive | Activity (Sindbis virus): inactive | Activity [2]: inactive | Activity (Human alphaherpesvirus 2): inactive | Activity (Human alphaherpesvirus 1): inactive | Activity [3]: inactive | Activity (HeLa [4]): inactive | Activity (Feline coronavirus): inactive | CC50 [5]: > 100 µM | Activity (Coxsackievirus B4 [6]): inactive | CC50 [7]: 14 µM | Activity (Coxsackievirus B4 [8]): inactive | Activity (Human respirovirus 3): inactive | MCC [9]: 4 µM

CC(C)(C)C(=O)OCCN(Cn1cc(F)c(=O)[nH]c1=O)S(=O)(=O)c1ccc([N+](=O)[O-])cc1
Activity (HEL): Not Active | Activity (Felid alphaherpesvirus 1): inactive | Activity (Punta Toro virus [1]): inactive | Activity (Sindbis virus): inactive | Activity [2]: inactive | Activity (Human alphaherpesvirus 2): inactive | Activity (Human alphaherpesvirus 1): inactive | Activity [3]: inactive | Activity (HeLa [4]): inactive | Activity (Feline coronavirus): inactive | CC50 [5]: 69 µM | Activity (Coxsackievirus B4 [6]): inactive | CC50 [7]: 44 µM | Activity (Coxsackievirus B4 [8]): inactive | Activity (Human respirovirus 3): inactive | MCC [9]: 20 µM

CC(=O)Nc1ccc(S(=O)(=O)N(CCOC(=O)C(C)(C)C)Cn2ccc(=O)[nH]c2=O)cc1
Activity (HEL): Not Active | Activity (Felid alphaherpesvirus 1): inactive | Activity (Punta Toro virus [1]): inactive | Activity (Sindbis virus): inactive | Activity [10]: Not Active | MCC [11]: 40 µM | Activity [2]: inactive | Activity (MDCK): Not Active | Activity (Human alphaherpesvirus 2): inactive | Activity (Human alphaherpesvirus 1): inactive | Activity [3]: inactive | Activity (HeLa [4]): inactive | Activity (Feline coronavirus): inactive | Activity (Coxsackievirus B4 [6]): inactive | Activity (Coxsackievirus B4 [8]): inactive | Activity (Human respirovirus 3): inactive

CC(C)(C)C(=O)OCCN(Cn1ccc(=O)[nH]c1=O)S(=O)(=O)c1ccc([N+](=O)[O-])cc1
Activity (HEL): Not Active | Activity (Felid alphaherpesvirus 1): inactive | Activity (Punta Toro virus [1]): inactive | Activity (Sindbis virus): inactive | Activity [2]: inactive | Activity (MDCK): Not Active | Activity (Human alphaherpesvirus 2): inactive | Activity (Human alphaherpesvirus 1): inactive | Activity [3]: inactive | Activity (HeLa [4]): inactive | Activity (Feline coronavirus): inactive | Activity (Coxsackievirus B4 [6]): inactive | CC50 [7]: 49 µM | Activity (Coxsackievirus B4 [8]): inactive | Activity (Human respirovirus 3): inactive

Nc1nc(O)c2ncn(COC(CO)CO)c2n1 [GANCICLOVIR]
MCC [12]: > 100 µM | CC50 [7]: > 100 µM

O=c1[nH]c(=O)n([C@H]2C[C@H](O)[C@@H](CO)O2)cc1/C=C/Br [BRIVUDINE]
MCC [11]: > 250 µM | MCC (HeLa [13]): > 250 µM | MCC [12]: > 250 µM

NC12CC3CC(CC(C3)C1)C2 [AMANTADINE]
CC50 [5]: > 100 µM | MCC [9]: > 100 µM

Nc1ncnc2c1ncn2C[C@H](O)CO [(S)-DHPA]
MCC [11]: > 250 µM | MCC (HeLa [13]): > 250 µM

Nc1nc2c(ncn2COCCO)c(=O)[nH]1 [ACYCLOVIR]
MCC [12]: > 250 µM

CC(=O)Nc1ccc(S(=O)(=O)N(CCOC(=O)C(C)(C)C)Cn2cc(C)c(=O)[nH]c2=O)cc1
Activity (HEL): Not Active | Activity (Felid alphaherpesvirus 1): inactive | Activity (Punta Toro virus [1]): inactive | Activity (Sindbis virus): inactive | Activity [10]: Not Active | MCC [11]: 40 µM | Activity [2]: inactive | Activity (MDCK): Not Active | Activity (Human alphaherpesvirus 2): inactive | Activity (Human alphaherpesvirus 1): inactive | Activity [3]: inactive | Activity (HeLa [4]): inactive | Activity (Feline coronavirus): inactive | Activity (Coxsackievirus B4 [6]): inactive | Activity (Coxsackievirus B4 [8]): inactive | Activity (Human respirovirus 3): inactive

Cc1cn(CN(CCOC(=O)C(C)(C)C)S(=O)(=O)c2ccc([N+](=O)[O-])cc2)c(=O)[nH]c1=O
Activity (HEL): Not Active | Activity (Felid alphaherpesvirus 1): inactive | Activity (Punta Toro virus [1]): inactive | Activity (Sindbis virus): inactive | Activity [2]: inactive | Activity (MDCK): Not Active | Activity (Human alphaherpesvirus 2): inactive | Activity (Human alphaherpesvirus 1): inactive | Activity [3]: inactive | Activity (HeLa [4]): inactive | Activity (Feline coronavirus): inactive | Activity (Coxsackievirus B4 [6]): inactive | CC50 [7]: 53 µM | Activity (Coxsackievirus B4 [8]): inactive | Activity (Human respirovirus 3): inactive

Cc1cn(CN(CCOC(=O)C(C)(C)C)S(=O)(=O)c2ccccc2[N+](=O)[O-])c(=O)[nH]c1=O
Activity (HEL): Not Active | Activity (Felid alphaherpesvirus 1): inactive | Activity (Sindbis virus): inactive | Activity [10]: Not Active | Activity [2]: inactive | EC50 (Coxsackievirus B4 [14]): 100 µM | Activity (MDCK): Not Active | Activity (Human alphaherpesvirus 2): inactive | Activity (Human alphaherpesvirus 1): inactive | Activity [3]: inactive | Activity (HeLa [4]): inactive | Activity (Feline coronavirus): inactive | EC50 (Punta Toro virus [15]): 100 µM | Activity (Coxsackievirus B4 [8]): inactive | Activity (Human respirovirus 3): inactive

NC(=O)c1ncn([C@@H]2O[C@H](CO)[C@@H](O)[C@H]2O)n1 [RIBAVIRIN]
MCC [11]: > 250 µM | MCC (HeLa [13]): > 250 µM | CC50 [5]: > 100 µM | MCC [12]: > 250 µM | MCC [9]: 100 µM

CCOC(=O)C1=C[C@@H](OC(CC)CC)[C@H](NC(C)=O)[C@@H](N)C1 [OSELTAMIVIR]
CC50 [5]: > 100 µM | MCC [9]: > 100 µM

Cc1cn(CN(CCOC(=O)C(C)(C)C)S(=O)(=O)c2ccccc2N)c(=O)[nH]c1=O
Activity (HEL): Not Active | Activity (Felid alphaherpesvirus 1): inactive | Activity (Punta Toro virus [1]): inactive | Activity (Sindbis virus): inactive | Activity [10]: Not Active | Activity [2]: inactive | Activity (MDCK): Not Active | Activity (Human alphaherpesvirus 2): inactive | Activity (Human alphaherpesvirus 1): inactive | Activity [3]: inactive | Activity (HeLa [4]): inactive | Activity (Feline coronavirus): inactive | Activity (Coxsackievirus B4 [6]): inactive | Activity (Coxsackievirus B4 [8]): inactive | Activity (Human respirovirus 3): inactive

CC(C)(C)C(=O)OCCN(Cn1ccc(=O)[nH]c1=O)S(=O)(=O)c1ccccc1N
Activity (HEL): Not Active | Activity (Felid alphaherpesvirus 1): inactive | Activity (Punta Toro virus [1]): inactive | Activity (Sindbis virus): inactive | Activity [10]: Not Active | Activity [2]: inactive | Activity (MDCK): Not Active | Activity (Human alphaherpesvirus 2): inactive | Activity (Human alphaherpesvirus 1): inactive | Activity [3]: inactive | Activity (HeLa [4]): inactive | Activity (Feline coronavirus): inactive | Activity (Coxsackievirus B4 [6]): inactive | Activity (Coxsackievirus B4 [8]): inactive | Activity (Human respirovirus 3): inactive

CC(N)C12CC3CC(CC(C3)C1)C2 (stereo not drawn) [RIMANTADINE]
CC50 [5]: > 100 µM | MCC [9]: > 100 µM

CC(C)(C)C(=O)OCCN(Cn1cc(F)c(=O)[nH]c1=O)S(=O)(=O)c1ccc(N)cc1
Activity (HEL): Not Active | Activity (Felid alphaherpesvirus 1): inactive | Activity (Punta Toro virus [1]): inactive | Activity (Sindbis virus): inactive | Activity [10]: Not Active | Activity [2]: inactive | Activity (MDCK): Not Active | Activity (Human alphaherpesvirus 2): inactive | Activity (Human alphaherpesvirus 1): inactive | Activity [3]: inactive | Activity (HeLa [4]): inactive | Activity (Feline coronavirus): inactive | Activity (Coxsackievirus B4 [6]): inactive | Activity (Coxsackievirus B4 [8]): inactive | Activity (Human respirovirus 3): inactive
